Data set [1] can be described thus: folding enthalpy; higher = less favourable; fluorescence melt of hairpins on a sequencing array, two-state fit. Particulars: sodium 0.088 M. The method, boiled down:
(§1)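 Folding enthalpy and melting temperature were estimated with bootstrapped two-state fits and combined across four replicates by inverse-variance weighting, with fitted temperatures raised by 9.35 °C to match UV melts. The data were Cy3 fluorescence of library hairpins, with annealed Cy3 and quencher oligos, on a sequenced MiSeq flow cell in 50 mM Na-HEPES pH 8.0, 25 mM NaCl, imaged in 2.5 °C steps up to 60 °C and normalised to pre-quench Cy3 and control constructs.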

Data set [2] is described as follows: melting temperature; fluorescence melt of hairpins on a sequencing array, two-state fit, raised by 9.35 °C to match UV melts. Particulars: sodium 0.088 M. The method, boiled down: as §1

Consider GAGACCGAAAGGTTCCTC ((((((....)))..))), for which, in data set [1], the folding enthalpy was -12.4 kcal/mol. Moreover, the Tm in data set [2] stood at 32 °C.
Turning to GCCCTGCGAAAGCCGTGC ((.(.((....)).).)), the folding enthalpy in data set [1] is -11.6 kcal/mol. In addition, the Tm in data set [2] came to 31.7 °C.
As to GTTCCCCGAAAGGGTAAC (((.(((....))).))), the folding enthalpy in data set [1] was -19.9 kcal/mol. Moreover, in data set [2], the Tm worked out at 40.9 °C.
The corresponding values for GTGCTCGCGAAAGCGCAC (((..(((....)))))) are -17.4 kcal/mol and 49.2 °C.
For GATATACGAAAGTAAATC (((.(((....))).))), the folding enthalpy in data set [1] was -14.6 kcal/mol. The Tm in data set [2] was 33 °C.
The matching figures for GATCTAGTGATAGATC ((((((....)))))): -34.5 kcal/mol and 45.7 °C.
The corresponding values for GATCGTCCACACGATC ((((((....)))))) are -34.7 kcal/mol and 53.9 °C.
The matching figures for GCGACTAATCGC ((((....)))): -24.2 kcal/mol and 47.2 °C.
Consider GCGATGTCTCGC ((((....)))), for which the folding enthalpy in data set [1] is -19.6 kcal/mol. Further, in data set [2], the Tm worked out at 48.6 °C.
The matching figures for GCCCTAGGAAACCAAGGC (((.(.(....).).))): -12 kcal/mol and 28.2 °C.
For CGGACCGGAAACGGCCCG (((.(((....))).))), the folding enthalpy in data set [1] was -39.9 kcal/mol. For the same sequence, in data set [2], the Tm is 56.4 °C.
Consider GACGCAGGAAACTGCGCC (.(((((....))))).), for which the folding enthalpy in data set [1] was -13.5 kcal/mol. Further, in data set [2], the Tm amounted to 50.2 °C.
The corresponding values for GATCTCCGCGGAGATC ((((((....)))))) are -50.1 kcal/mol and 60.9 °C.
The matching figures for GCGTAGGGAAACCTGTGC ((..(((....)))..)): -14.2 kcal/mol and 37.4 °C.
Regarding GTATCCGAAAGGATATAC ((((((....)))..))), in data set [1], the folding enthalpy is -13.8 kcal/mol. For the same sequence, the Tm in data set [2] is 44.8 °C.
In the case of GGAAACGGAAACGTTTTC (.(((((....))))).), the folding enthalpy in data set [1] is -28.3 kcal/mol. Besides, the Tm in data set [2] was found to be 46.8 °C.
The matching figures for GTAGGCGGAAACGCTTAC (((.(((....))).))): -23.1 kcal/mol and 48.2 °C.
The corresponding values for GAATGCGGAAACGCATCC (.(((((....))))).) are -11.6 kcal/mol and 42.5 °C.
The matching figures for GTGTGCGAAAGCATCCAC ((((((....)))..))): -11 kcal/mol and 33.9 °C.
On to GTATAGCCGAAAGGCTAC (((..(((....)))))), for which the folding enthalpy in data set [1] was -7.94 kcal/mol. The Tm in data set [2] was found to be 36.4 °C.
Consider CGCGGAATGATCCGCG ((((((....)))))), for which the folding enthalpy in data set [1] was -39.7 kcal/mol. Besides, the Tm in data set [2] turned out to be 62.5 °C.
As for GGAGTGGGAAACCACTTC (.(((((....))))).), the folding enthalpy in data set [1] was -20.2 kcal/mol. In addition, the Tm in data set [2] amounted to 49.4 °C.
Take GTCGCGCGAAAGCGGAC (((.(((....)))))): the folding enthalpy in data set [1] was -15.4 kcal/mol. Besides, the Tm in data set [2] turned out to be 56.5 °C.
For the sequence GCCCCCGAAAGGGTTGGC ((((((....)))..))), the folding enthalpy in data set [1] was -18 kcal/mol. Moreover, the Tm in data set [2] was found to be 52.6 °C.
For GCGTACGAAAGTACCCGC ((((((....)))..))), the folding enthalpy in data set [1] is -14.2 kcal/mol. In addition, in data set [2], the Tm is 40.2 °C.
The corresponding values for GTCCTCGAAAGAGCGGAC ((((((....)))..))) are -22.1 kcal/mol and 36.1 °C.
For the sequence GTAGACGAAAGTCTTAC ((((((....))).))), the folding enthalpy in data set [1] is -14.6 kcal/mol. The Tm in data set [2] came to 38.6 °C.
The corresponding values for GTTAATGAAAATTAAC ((((((....)))))) are -25.9 kcal/mol and 40.1 °C.
The corresponding values for GTCATGGGAAACTGTGAC ((((..(....)..)))) are -32.9 kcal/mol and 39.1 °C.
The corresponding values for GACTGGCGAAAGCCGTC (((.(((....)))))) are -11.5 kcal/mol and 67 °C.
Consider GCCCAAGGAAACTTGAGC ((.((((....)))).)), for which the folding enthalpy in data set [1] was -25.1 kcal/mol. The Tm in data set [2] was determined as 37.7 °C.
Take GCACACGGAAACGTACGC ((..(((....)))..)): in data set [1], the folding enthalpy was -25.2 kcal/mol. For the same sequence, in data set [2], the Tm stood at 35.6 °C.
Regarding GCAATCCGAAAGGAATGC (((.(((....))).))), the folding enthalpy in data set [1] is -34.5 kcal/mol. For the same sequence, the Tm in data set [2] was found to be 54.5 °C.
As to GATCTCAGTCGAGATC ((((((....)))))), the folding enthalpy in data set [1] is -35.1 kcal/mol. Further, the Tm in data set [2] worked out at 54.1 °C.
Turning to GTTGGCGCGAAAGCGAAC (((..(((....)))))), the folding enthalpy in data set [1] was -12.9 kcal/mol. Besides, in data set [2], the Tm came out at 45.9 °C.
The corresponding values for GTGCTTTCGAAAGAACAC (((..(((....)))))) are -19.8 kcal/mol and 36.7 °C.
Turning to GAACTCCGAAAGGATTC (((.(((....)))))), the folding enthalpy in data set [1] was -17 kcal/mol. Besides, the Tm in data set [2] was determined as 37.1 °C.

These data come from the array DNA melting data of Ke et al. (doi:10.1101/2024.01.08.574731).
